Source: PubChem BioAssay
E coli Lon inh – inhibits E. coli Lon protease; purified E. coli Lon protease, fluorescence polarization; inhibition, % at 7.94 µM; 360,000 compounds, 0.42% hits; in the data active means inhibition above about 13%, passing the limit was not always enough;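 further: 0% = enzyme with probe and DMSO and 100% = no enzyme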
PREPL inhibitor – inhibits the human prolyl oligopeptidase-like enzyme. recombinant PREPL, fluorescence polarization activity-based probe. inhibition, % at 5.96 µM. 320,000 compounds, 0.68% hits. AID 2751; in the data active means inhibition above about 43%;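 further: 0% = enzyme with DMSO and 100% = wells lacking enzyme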
Target sequence (Q4J6C6 whole entry, looked up): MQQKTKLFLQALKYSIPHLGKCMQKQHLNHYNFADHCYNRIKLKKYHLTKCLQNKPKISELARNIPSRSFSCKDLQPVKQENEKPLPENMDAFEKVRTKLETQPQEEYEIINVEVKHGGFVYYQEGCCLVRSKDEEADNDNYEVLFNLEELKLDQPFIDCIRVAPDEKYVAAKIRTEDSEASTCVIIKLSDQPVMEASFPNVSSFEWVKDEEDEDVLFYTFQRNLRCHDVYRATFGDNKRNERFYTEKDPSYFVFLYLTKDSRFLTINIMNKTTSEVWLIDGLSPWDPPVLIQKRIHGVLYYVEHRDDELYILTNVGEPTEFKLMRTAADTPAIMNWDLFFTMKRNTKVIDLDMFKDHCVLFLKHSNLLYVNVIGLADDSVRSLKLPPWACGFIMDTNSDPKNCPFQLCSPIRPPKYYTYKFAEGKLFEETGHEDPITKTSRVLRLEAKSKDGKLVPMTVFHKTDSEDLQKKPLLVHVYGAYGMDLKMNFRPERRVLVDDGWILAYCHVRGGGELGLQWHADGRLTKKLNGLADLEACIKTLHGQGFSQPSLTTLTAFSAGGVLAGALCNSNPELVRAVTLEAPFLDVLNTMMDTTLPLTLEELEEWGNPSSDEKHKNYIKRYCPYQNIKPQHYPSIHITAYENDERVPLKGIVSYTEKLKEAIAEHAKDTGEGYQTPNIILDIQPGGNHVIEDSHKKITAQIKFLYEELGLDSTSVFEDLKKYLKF
MT1-MMP act inh – inhibitors of human MT1-MMP activation; P50281; HT1080 RFP-PRO-GFP cells, GFP/RFP ratio fluorescence, overnight; percent of plate control window, DMSO zero; GFP/RFP ratio change, % at 20 µM; 360,000 compounds, 0.061% hits;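 active means GFP/RFP ratio change of at least 30% with cell ATP level not reduced by more than half and red fluorescence within 50% of control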
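Material – HT1080 RFP-PRO-GFP cells · Control set – DMSO wells and RFP-L50D-GFP cells · Incubation – overnight cell settling, then overnight compound exposure, 37 °C, 5% CO2 · Compound dosing – single-point 20 µM compound, 1% DMSO · Read-out – GFP/RFP fluorescence ratio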
SKN-1 block – inhibitors of C. elegans SKN-1. C. elegans VP596 Pgst-4::GFP/RFP ratio, acrylamide-induced, 24 h. inhibition, % at 21.8 µM. 360,000 compounds, 0.49% hits. AID 624304;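 active means interference check ratio from 0.5 to 1.5 plus GFP to RFP signal ratio inhibition reaching or exceeding a fixed threshold, cut at about 30% in these data, passing the limit was not always enough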
iPSC survival up – increases survival of single human iPS cells | hiPSC single-cell survival, ATPlite luminescence; 100% = ROCK inhibitor wells, 0% = DMSO | survival enhancement, % at 20 µM | 360,000 compounds, 0.044% hits; in the data active means survival enhancement above about 18%;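 further: cells exposed to compounds for 16 hours before the ATP read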
Tb MetRS inh – blocks T. brucei methionyl-tRNA synthetase activity | purified T. brucei MetRS, ATP depletion, Kinase-Glo luminescence | inhibition, % at 11.9 µM | 360,000 compounds, 0.4% hits;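 active means inhibition above a per-plate cutoff of the control wells' mean inhibition plus 3 SD, cut at about 5.5% in these data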;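 further: 0% = DMSO wells median and 100% = median of wells with control inhibitor compound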
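Test system: purified T. brucei MetRS enzyme. Also added: ATP, methionine and E. coli bulk tRNA substrates. Compound: 11.9 µM single point. Schedule: 15 min enzyme-compound preincubation, 2 h reaction, 10 min detection, 25 °C. Signal: luciferase luminescence of residual ATP, Kinase-Glo. Evaluation: percent inhibition versus plate control medians. Controls: DMSO wells, low control.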
MT1-MMP conf – MT1-MMP (human) activation inhibition, single-concentration validation; shares compounds with MT1-MMP act inh; HT1080 RFP-PRO-GFP cells, GFP and RFP fluorescence ratio, overnight; inhibition, % at 20 µM; 200 compounds, 10% hits; AID 652235;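 active means inhibition of at least 50% in the primary cell screen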
* = called active by the depositor; nt = no result given. Compounds with a hit are over-represented: about 1.8% of the library has one in this group of screens.

SMILES	E coli Lon inh	PREPL inhibitor	MT1-MMP act inh	SKN-1 block	iPSC survival up	Tb MetRS inh	MT1-MMP conf
CC(C)OC(=O)c1c(N)n(CC2CCCO2)c2nc3ccccc3nc12 (stereo not given)	-6	-4	37*	4	-1	-1	2
CCOc1ccc2nc(N=Nc3c(O)[nH]c(=S)[nH]c3=O)sc2c1	-5	4	59*	21	-1	-1	35
O=C1NC(=O)C(=Cc2ccc(Cl)cc2)C(=O)N1	-7	nt	8	-2	3	0	nt
CC=C(CC)C1(CCC)C(=O)NC(=S)NC1=O	-6	nt	0	-2	0	0	nt
O=C(CF)NC(Nc1cccc2cccnc12)C(Cl)(Cl)Cl (stereo not given)	9	-8	49*	7	-3	0	4
